Experimental data as given in ChEMBL document CHEMBL3085726, “Tumor-targeting with novel non-benzoyl 6-substituted straight chain pyrrolo[2,3-d]pyrimidine antifolates via cellular uptake by folate receptor α and inhibition of de novo purine nucleotide biosynthesis” (J Med Chem, 2013).
pIC50: −log10 of the molar value. Activity calls are given as the source filed them. The calls are words filed in the database; no cut-off is given here.

Tests used:
[1] = molecular target: Thymidylate synthase (Homo sapiens) (UniProt P04818); assay: Inhibition of recombinant TS (unknown origin)
[2] = molecular target: T1, Dihydrofolate reductase (Homo sapiens) (UniProt P00374); assay: Inhibition of recombinant DHFR (unknown origin)
T1 sequence (whole entry): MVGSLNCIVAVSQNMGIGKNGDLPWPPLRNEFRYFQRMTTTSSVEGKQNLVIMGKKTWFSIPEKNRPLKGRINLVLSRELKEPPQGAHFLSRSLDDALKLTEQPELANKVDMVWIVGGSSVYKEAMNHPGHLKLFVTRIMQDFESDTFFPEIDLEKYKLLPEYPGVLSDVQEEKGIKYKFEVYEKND

[3] = test system: KB; assay: Growth inhibition of human KB cells by CellTiter Blue fluorescence dye-based assay in presence of adenosine and AICA; format: functional, cell-based
Outline: (§1)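 KB cells in complete folate-free RPMI 1640 with 2 nM leucovorin were exposed to a drug concentration range. Co-additions were adenosine (60 μM), thymidine (10 μM), both together, or AICA (320 μM). Cell density was read by CellTiter Blue fluorescence and normalized to drug-free cells. Data are representative of triplicate experiments.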

[4] = test system: KB; assay: Growth inhibition of human KB cells by CellTiter Blue fluorescence dye-based assay in presence of thymidine; format: functional, cell-based; outline: as §1
[5] = molecular target: Folate receptor beta (Homo sapiens) (UniProt P14207); assay: Displacement of [3H]-folic acid from human folate receptor-beta expressed in Chinese hamster D4 cells after 15 mins; format: cell-based
Outline: (§2)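 Cells (~1.6x10^6) rinsed with DPBS, then acidic buffer (10 mM sodium acetate, 150 mM NaCl, pH 3.5) to strip bound folate. Washed with ice-cold HEPES-buffered saline, pH 7.4. Incubated 15 min at 0°C with [3H]folic acid (50 nM, 0.5 Ci/mmol) plus a range of unlabeled ligand concentrations. Bound label normalized to protein (pmol/mg). […] Triplicate.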

[6] = molecular target: Folate receptor alpha (Homo sapiens) (UniProt P15328); assay: Displacement of [3H]-folic acid from human folate receptor-alpha expressed in Chinese hamster RT16 cells after 15 mins; format: cell-based; outline: as §2
[7] = test system: KB; assay: Growth inhibition of human KB cells expressing human RFC/FRalpha/PCFT after 96 hrs by CellTiter-blue assay in presence of folic acid; format: functional, cell-based
[8] = test system: KB; assay: Growth inhibition of human KB cells expressing human RFC/FRalpha/PCFT after 96 hrs by CellTiter-blue assay; format: functional, cell-based
[9] = Growth inhibition of Chinese hamster R2(VC) cells after 96 hrs by CellTiter-blue assay; conditions: Cricetulus griseus
[10] = test system: R2; assay: Growth inhibition of Chinese hamster R2 cells expressing human PCFT4 after 96 hrs by CellTiter-blue assay; format: functional, cell-based, Cricetulus griseus; conditions: R2, 96 h
[11] = Growth inhibition of Chinese hamster D4 cells after 96 hrs by CellTiter-blue assay in presence of folic acid; format: functional, cell-based; conditions: Cricetulus griseus, D4, 96 h
[12] = Growth inhibition of Chinese hamster D4 cells after 96 hrs by CellTiter-blue assay; format: functional, cell-based; conditions: Cricetulus griseus, D4, 96 h
[13] = Growth inhibition of Chinese hamster RT16 cells after 96 hrs by CellTiter-blue assay in presence of folic acid; format: functional, cell-based; conditions: Cricetulus griseus, RT16, 96 h
Outline: (§3)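 RT16 cells were first kept 3 days in folate-free RPMI. Cells were exposed to a drug concentration range with or without 200 nM folic acid to block FR uptake. After 96 h, CellTiter-blue fluorescence was read.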

[14] = Growth inhibition of Chinese hamster RT16 cells after 96 hrs by CellTiter-blue assay; format: functional, cell-based; conditions: Cricetulus griseus, RT16, 96 h; outline: as §3
[15] = Growth inhibition of Chinese hamster MTXRII-OuaR2-4 cells after 96 hrs by CellTiter-blue assay; conditions: Cricetulus griseus
[16] = Growth inhibition of Chinese hamster PC43-10 cells after 96 hrs by CellTiter-blue assay; format: functional, cell-based; conditions: Cricetulus griseus, PC43-10, 96 h
[17] = molecular target: T2, Trifunctional purine biosynthetic protein adenosine-3 (Homo sapiens, UniProt P22102); assay: In situ inhibition of GRAFTase in human KB cells assessed as incorporation of [14C]-glycine into [14C]-formyl GAR preincubated for 30 mins followed by [14C]-glycine addition measured after 15 hrs
T2 sequence (P22102 whole entry): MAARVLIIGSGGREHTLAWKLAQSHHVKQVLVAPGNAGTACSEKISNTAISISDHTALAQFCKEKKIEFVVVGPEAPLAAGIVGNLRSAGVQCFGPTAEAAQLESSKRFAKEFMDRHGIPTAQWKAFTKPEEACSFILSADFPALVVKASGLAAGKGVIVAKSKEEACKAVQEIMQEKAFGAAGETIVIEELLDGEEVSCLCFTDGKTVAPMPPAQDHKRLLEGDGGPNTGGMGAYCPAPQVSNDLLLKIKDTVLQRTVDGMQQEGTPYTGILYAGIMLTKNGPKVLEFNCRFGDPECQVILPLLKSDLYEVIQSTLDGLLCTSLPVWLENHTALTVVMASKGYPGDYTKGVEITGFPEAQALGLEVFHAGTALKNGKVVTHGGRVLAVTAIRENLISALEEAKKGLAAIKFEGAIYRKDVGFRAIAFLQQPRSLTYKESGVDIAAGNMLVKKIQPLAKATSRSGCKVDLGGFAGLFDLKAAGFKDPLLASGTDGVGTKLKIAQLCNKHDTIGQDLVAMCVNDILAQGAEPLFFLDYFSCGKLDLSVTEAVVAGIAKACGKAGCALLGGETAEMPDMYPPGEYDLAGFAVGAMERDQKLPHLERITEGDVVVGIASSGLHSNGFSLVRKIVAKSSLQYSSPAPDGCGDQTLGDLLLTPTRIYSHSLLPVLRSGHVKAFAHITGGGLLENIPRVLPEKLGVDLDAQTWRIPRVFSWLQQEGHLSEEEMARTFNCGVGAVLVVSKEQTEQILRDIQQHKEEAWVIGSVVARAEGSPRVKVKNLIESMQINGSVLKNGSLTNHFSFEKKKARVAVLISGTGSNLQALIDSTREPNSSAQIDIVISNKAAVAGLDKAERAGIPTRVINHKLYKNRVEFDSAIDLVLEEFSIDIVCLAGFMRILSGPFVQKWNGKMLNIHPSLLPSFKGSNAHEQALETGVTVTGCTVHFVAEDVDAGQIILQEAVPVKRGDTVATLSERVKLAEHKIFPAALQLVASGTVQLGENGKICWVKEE

Thymidylate synthase (Homo sapiens), sequence (P04818 2-313 limits assumed): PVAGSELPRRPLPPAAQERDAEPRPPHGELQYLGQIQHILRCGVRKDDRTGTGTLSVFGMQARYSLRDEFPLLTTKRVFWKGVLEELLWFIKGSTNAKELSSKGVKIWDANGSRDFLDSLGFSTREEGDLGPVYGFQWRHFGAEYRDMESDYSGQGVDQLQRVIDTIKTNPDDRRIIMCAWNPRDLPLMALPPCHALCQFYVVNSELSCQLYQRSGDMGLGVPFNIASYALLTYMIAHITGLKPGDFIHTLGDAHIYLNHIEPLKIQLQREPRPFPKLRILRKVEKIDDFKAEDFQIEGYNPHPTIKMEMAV
Folate receptor alpha (Homo sapiens), sequence (P15328 25-234 limits assumed): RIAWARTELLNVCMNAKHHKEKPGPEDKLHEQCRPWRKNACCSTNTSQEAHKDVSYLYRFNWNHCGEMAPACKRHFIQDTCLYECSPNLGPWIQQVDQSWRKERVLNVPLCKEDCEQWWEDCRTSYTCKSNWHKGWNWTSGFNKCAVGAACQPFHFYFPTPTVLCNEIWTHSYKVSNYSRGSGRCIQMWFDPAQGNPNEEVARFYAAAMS
Folate receptor beta (Homo sapiens), sequence (P14207 17-230 limits assumed): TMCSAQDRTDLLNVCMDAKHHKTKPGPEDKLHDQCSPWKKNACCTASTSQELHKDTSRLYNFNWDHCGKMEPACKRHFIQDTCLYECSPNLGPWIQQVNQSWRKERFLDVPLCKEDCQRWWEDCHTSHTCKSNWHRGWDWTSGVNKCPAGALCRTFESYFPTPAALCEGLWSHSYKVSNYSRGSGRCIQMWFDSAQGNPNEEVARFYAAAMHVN

SMILES | inhibition [1] | inhibition [2] | growth inhibition (GI) [3] | growth inhibition (GI) [4] | inhibition [5] | inhibition [6] | pIC50 [7] | pIC50 [8] | pIC50 [9] | pIC50 [10] | pIC50 [11] | pIC50 [12] | pIC50 [13] | pIC50 [14] | pIC50 [15] | pIC50 [16] | pIC50 [17]
Nc1nc2[nH]c(CCCCCCCC(=O)N[C@@H](CCC(=O)O)C(=O)O)cc2c(=O)[nH]1 | inactive | inactive | inactive | Active | Active | Active | < 6.00 | 8.96 | < 6.00 | < 6.00 | < 6.00 | 9.06 | < 6.00 | 8.07 | < 6.00 | < 6.00 | 8.26
Nc1nc2[nH]c(CCCCCCCCC(=O)O)cc2c(=O)[nH]1 |  |  |  |  | inactive | Active | < 6.00 | < 6.00 | < 6.00 | < 6.00 | < 6.00 | < 6.00 | < 7.00 | < 5.00 | < 6.00 | < 6.00 | 
Cc1nc(=O)c2cc(CN(C)c3ccc(C(=O)N[C@@H](CCC(=O)O)C(=O)O)s3)ccc2[nH]1 [RALTITREXED] |  |  |  |  |  |  |  |  | < 6.00 |  |  |  |  |  |  |  | 
Nc1nc2[nH]c(CCCCCCC(=O)N[C@@H](CCC(=O)O)C(=O)O)cc2c(=O)[nH]1 | inactive | inactive | inactive | Active | Active | Active | < 6.00 | 8.10 | < 6.00 | < 6.00 | < 6.00 | 7.98 | < 6.00 | 7.33 | < 6.00 | < 6.00 | 8.54
Nc1nc2[nH]c(CCCCCCCC(=O)O)cc2c(=O)[nH]1 |  |  |  |  |  |  | < 6.00 | < 6.00 | < 6.00 | < 6.00 | < 6.00 | < 6.00 | < 6.00 | < 6.00 | < 6.00 | < 6.00 | 
Nc1nc2[nH]c(CCCc3ccc(C(=O)N[C@@H](CCC(=O)O)C(=O)O)cc3)cc2c(=O)[nH]1 |  |  |  |  |  |  |  |  | < 6.00 |  |  |  |  |  |  |  | 
Nc1nc2[nH]c(CCCCCCc3ccc(C(=O)N[C@@H](CCC(=O)O)C(=O)O)cc3)cc2c(=O)[nH]1 |  |  |  |  |  |  |  |  | < 6.00 | < 6.00 |  |  |  |  |  |  | 
Nc1nc2[nH]c(CCCCCc3ccc(C(=O)N[C@@H](CCC(=O)O)C(=O)O)cc3)cc2c(=O)[nH]1 |  |  |  |  |  |  |  |  | < 6.00 | < 6.00 |  |  |  |  |  |  | 
Nc1nc2[nH]c(CCCCCC(=O)O)cc2c(=O)[nH]1 |  |  |  |  |  |  | < 6.00 | < 6.00 | < 6.00 | < 6.00 | < 6.00 | < 6.00 | < 6.00 | < 6.00 | < 6.00 | < 6.00 | 
CN(Cc1cnc2nc(N)nc(N)c2n1)c1ccc(C(=O)N[C@@H](CCC(=O)O)C(=O)O)cc1 [METHOTREXATE] |  |  |  |  |  |  |  |  | < 6.00 |  |  |  |  |  |  |  | 
Nc1nc2[nH]c(CCCCCCC(=O)O)cc2c(=O)[nH]1 |  |  |  |  |  |  | < 6.00 | < 6.00 | < 6.00 | < 6.00 | < 6.00 | < 6.00 | < 6.00 | < 6.00 | < 6.00 | < 6.00 | 
Nc1nc2c(c(=O)[nH]1)C[C@@H](CCc1ccc(C(=O)N[C@@H](CCC(=O)O)C(=O)O)cc1)CN2 [LOMETREXOL] |  |  |  |  |  |  |  |  | < 6.00 |  |  |  |  |  |  |  | 
Nc1nc(=O)c2nc(CNc3ccc(C(=O)N[C@@H](CCC(=O)O)C(=O)O)cc3)cnc2[nH]1 |  |  |  |  | Active | Active |  |  |  |  |  |  |  |  |  |  | 
Nc1nc2[nH]c(CCCCCC(=O)N[C@@H](CCC(=O)O)C(=O)O)cc2c(=O)[nH]1 |  |  |  |  | Active | Active | < 5.00 | 6.70 | < 6.00 | < 6.00 | < 6.00 | 6.67 | < 6.00 | < 6.00 | < 6.00 | < 6.00 | 
Nc1nc2[nH]c(CCCCCCCCC(=O)N[C@@H](CCC(=O)O)C(=O)O)cc2c(=O)[nH]1 | inactive | inactive | inactive | Active | Active | Active | < 6.00 | 8.83 | < 6.00 | < 6.00 | < 6.00 | 8.40 | < 5.00 | 7.91 | < 6.00 | < 6.00 | 8.02
Nc1nc2[nH]c(CCCCc3ccc(C(=O)N[C@@H](CCC(=O)O)C(=O)O)cc3)cc2c(=O)[nH]1 |  |  |  |  |  |  |  |  | < 6.00 |  |  |  |  |  |  |  | 
C#CCC(Cc1cnc2nc(N)nc(N)c2n1)c1ccc(C(=O)N[C@@H](CCC(=O)O)C(=O)O)cc1 (mixture of isomers) [PRALATREXATE] |  |  |  |  |  |  | 8.71 | 9.33 | < 6.00 | 7.24 |  |  | < 6.00 | 6.77 | 6.09 | 9.16 | 
